NPY-Y1 PAM-ag: potentiates or activates human NPY-Y1 receptor; P25929; NPY-Y1 expressing cells, potentiator/agonist activation; activation, % at 3.6 µM; actives 0.37% (n = 220,000); AID 1304; in the data active = activation above about 33%, passing the limit was not always enough;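 also: cells stimulated with NPY at EC10 then isoproterenol at EC100; 0% = low agonist plus stimulus and 100% = saturating agonist plus stimulus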
Target sequence (P25929 whole entry, looked up): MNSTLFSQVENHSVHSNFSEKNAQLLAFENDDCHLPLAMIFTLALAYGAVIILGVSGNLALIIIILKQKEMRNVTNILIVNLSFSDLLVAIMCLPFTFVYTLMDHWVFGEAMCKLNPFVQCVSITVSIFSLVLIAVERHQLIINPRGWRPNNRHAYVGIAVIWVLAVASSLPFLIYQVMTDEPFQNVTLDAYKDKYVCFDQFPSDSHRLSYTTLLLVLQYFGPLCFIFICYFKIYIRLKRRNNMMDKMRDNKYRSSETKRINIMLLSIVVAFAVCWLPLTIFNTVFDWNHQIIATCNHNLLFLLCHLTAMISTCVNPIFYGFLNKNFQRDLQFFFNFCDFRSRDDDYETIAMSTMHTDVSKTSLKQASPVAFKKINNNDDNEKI
NPY-Y2 PAM-ag: human NPY-Y2 potentiation or agonism, primary screen; P49146; cells expressing NPY-Y2, potentiator/agonist read-out; activation, % at 3.6 µM; actives 0.45% (n = 220,000); in the data active = activation above about 27%;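 also: cells stimulated with NPY near EC25 plus isoproterenol at EC100; 0% = vehicle plus submaximal agonist and 100% = vehicle plus saturating agonist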
NPY-Y2 antag: antagonists of human neuropeptide Y receptor Y2; actives 0.99% (n = 140,000); P49146; inhibition, % at 2.7 µM; NPY-Y2 expressing cells, antagonist mode; in the data active = inhibition above about 17%;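 also: 0% = vehicle with agonist challenge and 100% = reference antagonist with challenge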
WT yeast gro inh: growth inhibition of WT yeast, mitochondrial fusion screen. mitochondrial fusion phenotypic screen, WT strain. inhibition, % at 10 µM. actives 2.1% (n = 190,000). AID 1362; in the data active = inhibition above about 58%; tested in S. cerevisiae
NPY-Y1 antag: NPY-Y1 (human) receptor antagonism | P25929 | HEK293-CNG Y1 cells, membrane potential fluorescence; NPY at EC95, then isoproterenol | inhibition, % at 3.6 µM | actives 1% (n = 200,000);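 active = inhibition above the campaign mean inhibition of all tested compounds plus 3 SD, cut at about 20% in these data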;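 also: 0% = DMSO wells given NPY plus isoproterenol and 100% = isoproterenol alone without NPY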
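Benchmarks – high control isoproterenol alone, low control NPY with isoproterenol · Material – HEK293 Y1/CNG channel cell line · Times – dye 3 h, compound 60 min room temperature, stimulation 45 min · Probe or stimulus – NPY (25 nM), isoproterenol (1 µM), Ro 20-1724 (25 µM) · Evaluation – % inhibition of NPY effect · Signal – fluorescence, membrane potential probe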
RAM inhibit: yeast RAM network inhibition | actives 1.8% (n = 190,000) | S. cerevisiae dse1pr::URA3 reporter, 5-FOA growth OD615, 2 d; analog-sensitive cbk1-as2 kinase mutant strain | inhibition, % at 50 µM | AID 868;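 active = inhibition above a set limit, 3 SD over mean compound inhibition, cut at about 8.4% in these data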;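 also: 0% = DMSO-only wells with no growth and 100% = 10 µM 1-NA-PP1 full growth; inhibition rescues growth on 5-FOA so higher OD means more RAM inhibition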
Numbers without * were called inactive; / = no result shown. Sampled rows, rich in hits. Any-hit rate of the full collection: about 4.9%.

SMILES	NPY-Y1 PAM-ag	NPY-Y2 PAM-ag	NPY-Y2 antag	WT yeast gro inh	NPY-Y1 antag	RAM inhibit
Cc1ccc2c(CC(=O)N3CCc4ccccc43)coc2c1	-8.7	6.0	3.5	-2.2	8.4	1.9
Cc1ccc(S(=O)(=O)c2c(N)n(CCN3CCOCC3)c3nc4ccccc4nc23)cc1C	3.1	10.0	0.9	6.8	-0.9	10.6*
COc1cc(CNC(C)(C)CO)cc(Br)c1OCc1ccc(Cl)cc1Cl	-39.1	-14.6	5.3	93.8*	5.2	-0.8
CC(C)c1ccc(/C=C/C(=O)NCCCc2ccccc2)cc1	-14.3	-28.4	29.9*	60.8*	25.2*	8.6*
CCc1ccc(NC(=O)CC2C(=O)Nc3c2c(=O)n(C)c(=O)n3C)cc1 (configuration not stated)	3.1	-15.1	4.0	-6.5	-3.9	2.6
CC(=O)c1sc(N/N=C\c2cccc(Br)c2)nc1C	15.0	13.3	-2.4	50.4	-2.0	4.5
COC(=O)c1ccc(-c2nn(C)c(=O)c3ccccc23)cc1	-7.0	8.4	3.6	-4.9	-3.5	1.8
CNC(=O)C1CC(=O)N(CCCc2ccccc2)C(=Nc2ccccc2)S1 (configuration not stated)	12.7	22.4	1.1	11.1	-0.6	9.0*
CNC(=O)CSc1nnc(-c2ccccn2)n1Cc1ccco1	16.2	20.8	/	/	/	/
Cc1ccc(Sc2ncnc3onc(C)c23)c(C)c1	-12.4	6.0	/	60.6*	-1.8	1.6
CCCSc1cc(N2CCN(C)CC2)nc(-c2ccc(OC)cc2)n1	-20.1	-19.1	8.7	94.7*	4.2	0.7
CCn1cc(/C=N\NC(=O)c2ccc3c(c2)c(C)c(C)n3Cc2ccccc2)c(C)n1	-38.0	9.4	-0.5	8.0	-1.6	0.9
CCC(NC(=O)c1ccccc1NC(=O)c1ccccc1)C(=O)OC (configuration not stated)	-1.7	-10.2	/	77.3*	-1.6	-0.3
CCc1ccc(NSc2ccccc2[N+](=O)[O-])cc1	-17.1	-31.8	2.8	80.0*	8.7	1.4
CCN(CC)c1nc(C)c(C(=S)Nc2cc([N+](=O)[O-])ccc2Cl)s1	10.1	6.5	/	2.3	-4.9	4.3
O=C/C(=C\Nc1ccc(S(=O)(=O)CCO)cc1)c1nc2cc(Cl)ccc2o1	3.6	2.9	/	-11.0	0.0	2.5
Cc1ccc(S(=O)(=O)CCC(=O)OCC(=O)c2ccc(C)c(C)c2)cc1	-5.4	-0.4	4.0	7.4	3.7	10.8*
Cc1cccc(NC(=O)NNS(=O)(=O)c2ccc(F)cc2)c1	-22.9	12.5	5.1	-7.7	-4.5	2.2
O=C(NC(=S)NCCC1=CCCCC1)c1ccco1	-1.9	-4.8	/	44.9	4.8	-0.1
CCCN(CC(=O)Nc1c(C)cccc1CC)C(=O)SCC	-26.5	-3.3	18.1*	-1.0	19.4	0.7
Cc1ccc(S(=O)(=O)Nc2cccc3ncccc23)cc1	23.2	-9.9	/	/	/	/
CCn1c(SCC(=O)NCc2ccco2)nnc1-c1cccs1	-8.8	-11.3	2.6	16.0	1.8	0.2
OC(COc1ccc2ccccc2c1)Cn1ccnc1 (configuration not stated)	-0.1	14.4	2.3	-1.3	0.5	0.3
COc1cc(/C=C2/S/C(=N/S(=O)(=O)c3ccccc3)NC2=O)c([N+](=O)[O-])cc1OC	-21.9	-7.2	3.1	9.7	1.0	9.4*
Cc1ccc(-c2cc(C(=O)OCC(=O)N(C)C3CCS(=O)(=O)C3)c3ccccc3n2)c(C)c1 (configuration not stated)	-9.1	2.0	/	-14.6	2.1	2.5
CCOc1cc(/C=N/N=C2/NC(=O)C(CC(=O)O)S2)ccc1OCc1ccccc1Cl (configuration not stated)	-1.9	-8.9	/	-1.4	3.5	3.7
C=CCn1c(SCC(=O)Nc2cccc(C)c2)nnc1-c1cnccn1	-9.2	-16.7	-0.4	4.0	1.2	5.6
N/C(COc1ccc(F)cc1)=N\NC(=O)c1cccnc1Oc1ccccc1	1.4	-11.8	1.7	1.0	-5.2	0.9
Cc1ccc(NC(=O)CCSCCC(=O)Nc2ccc(C)c(C)c2)cc1C	11.0	-5.3	-3.8	3.2	-8.8	9.8*

Assay outcomes deposited in PubChem BioAssay by several laboratories.
